The list is not random: actives were taken first. Their share in the collection is about 4.5%.
OX1R antag-1 – human HCRTR1 antagonism. O43613. CHO/OX1R cells, Fluo-8 calcium fluorescence, orexin A. 0.43% of 330,000 active. inhibition, % at 5 µM. AID 434989;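 active = inhibition above its plate's threshold, mean inhibition of all tested compounds on the plate plus 3 SD, cut at about 37% in these data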
GPR7 antagonist – blocks human GPR7 receptor signaling; AID 1861; P48145; 1.1% of 290,000 active; GPR7-expressing cells, fluorescence antagonist assay; inhibition, % at 4.4 µM; in the data active = inhibition above about 16%, passing the limit was not always enough;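 also: cells stimulated with the agonist NPW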
Target sequence (P48145 whole entry, looked up): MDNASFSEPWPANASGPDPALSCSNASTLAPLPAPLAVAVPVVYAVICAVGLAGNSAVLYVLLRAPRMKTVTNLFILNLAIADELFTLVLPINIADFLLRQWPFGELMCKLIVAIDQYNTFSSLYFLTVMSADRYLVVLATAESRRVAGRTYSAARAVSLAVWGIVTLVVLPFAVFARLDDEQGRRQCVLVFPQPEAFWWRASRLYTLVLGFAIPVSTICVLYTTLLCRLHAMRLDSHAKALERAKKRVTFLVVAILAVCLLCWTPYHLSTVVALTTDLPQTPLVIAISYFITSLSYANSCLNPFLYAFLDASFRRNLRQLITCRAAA
TAAR1 ag – agonists of human TAAR1; Q96RJ0; activation, % at 3 µM; CHO RD-HGA16 TAAR1, Fluo-8 calcium fluorescence; vehicle wells 0%, saturating PEA agonist 100%; 0.99% of 360,000 active;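 active = activation above the mean activation of all test compounds in the run plus 3 SD, cut at about 38% in these data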
Target sequence (Q96RJ0 whole entry, looked up): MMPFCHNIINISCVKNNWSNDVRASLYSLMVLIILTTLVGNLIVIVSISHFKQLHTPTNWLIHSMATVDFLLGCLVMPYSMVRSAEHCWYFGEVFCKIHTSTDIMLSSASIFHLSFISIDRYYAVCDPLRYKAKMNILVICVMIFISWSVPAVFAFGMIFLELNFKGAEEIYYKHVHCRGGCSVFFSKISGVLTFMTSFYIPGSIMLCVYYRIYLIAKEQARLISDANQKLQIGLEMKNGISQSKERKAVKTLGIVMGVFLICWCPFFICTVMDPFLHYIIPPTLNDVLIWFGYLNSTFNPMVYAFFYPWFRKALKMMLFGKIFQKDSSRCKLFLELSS
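Assay system – CHO-derived RD-HGA16 cells with stable Gα16 and human TAAR1 · Compound dosing – one-point dosing at 3 µM (nominal) · Incubation – 17-24 h seeding, 75 min 37 °C dye, 30 min RT · Measured by – kinetic Fluo-8 calcium fluorescence · Control set – DMSO vehicle as 0%, PEA at EC100 as 100% · Repeats – single well for each compound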
OX1R antag-2 – blocks the human orexin 1 receptor; O43613; OX1R-expressing cells, FRET antagonist read-out; inhibition, % at 6.6 µM; 1.8% of 330,000 active; in the data active = inhibition mostly above about 38%, no sharp cut-off; inactive = mostly below about 40%
CHO parental Ca – counter-screen for OX1R antagonists: effect in parental CHO cells | parental CHO-K1, ATP-induced calcium, Fluo-8 fluorescence | inhibition, % at 5.6 µM | 0.63% of 330,000 active | AID 463079;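 active = inhibition above that plate's mean sample inhibition plus 3 SD, cut at about 26% in these data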
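Test system: untransfected parental CHO cell line. Compound: one dose, 5.6 µM nominal. Detection: intracellular calcium via Fluo-8 no-wash fluorescent dye. Measure: % inhibition. Benchmarks: ATP-challenged DMSO wells low, unchallenged DMSO wells high.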
TAAR1 antagonist – human TAAR1 antagonism; CHO RD-HGA16 TAAR1, Fluo-8 calcium fluorescence, antagonist; inhibition, % at 3 µM; AID 624466; Q96RJ0; 1.5% of 360,000 active;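 active = inhibition above a per-plate cutoff, the mean inhibition of test compounds on that plate plus 3 SD, cut at about 49% in these data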
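Test system: RD-HGA16 CHO cells with stable hTAAR1 and Gα16 / Probe or stimulus: EC80 β-phenethylamine stimulus / Times: seeding 17-24 h prior, 75-min 37 °C, 30-min RT dye loading / Detection: Fluo-8 calcium-sensitive fluorescence / Read-out basis: % inhibition scaled between DMSO and EC80 PEA controls / Repeats: singlicate, one well per test compound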
TAAR1 ag confirm – human TAAR1 agonism, confirmed | 82% of 2,400 active | activation, % at 3 µM | shares compounds with TAAR1 ag | CHO RD-HGA16 TAAR1, Fluo-8 calcium fluorescence; scaled: DMSO 0%, maximal phenethylamine 100%;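 active = activation above a cutoff set at the run's mean compound activation plus 3 SD, cut at about 39% in these data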
Ga16 nonsel ag – counter-screen for TAAR1 agonists: nonselective agonists in parental cells | activation, % at 3 µM | CHO-Ga16 parental, Fluo-8 calcium fluorescence; normalized to maximal ATP response, DMSO zero | shares compounds with TAAR1 ag | 50% of 2,400 active | AID 651787;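 active = activation above the run cutoff, the mean activation over all tested wells plus 3 SD, cut at about 12% in these data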
TAAR1 desens – TAAR1 response desensitization, agonist counter-screen; CHO RD-HGA16 hTAAR1, Fluo-8 calcium, beta-PEA response inhibition; inhibition, % at 3 µM; AID 651951; shares compounds with TAAR1 ag; 46% of 2,400 active;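 active = inhibition above the run cutoff, the mean inhibition of all test compounds plus 3 SD, cut at about 49% in these data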;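 also: beta-PEA stimulus applied at its EC80; loss of beta-PEA calcium signal after compound pretreatment read as receptor desensitization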
Ga16 nonsel ant – counter-screen for TAAR1 agonists: nonselective Ga16 antagonists; shares compounds with TAAR1 ag; CHO-Ga16 ATP-induced calcium, Fluo-8 fluorescence; inhibition, % at 3 µM; 39% of 2,400 active; AID 651952;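 active = inhibition above the plate's mean compound inhibition plus 3 SD, computed per plate, cut at about 22% in these data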
A number is an active result; . = inactive; / = not tested or not shown.

SMILES	OX1R antag-1	GPR7 antagonist	TAAR1 ag	OX1R antag-2	CHO parental Ca	TAAR1 antagonist	TAAR1 ag confirm	Ga16 nonsel ag	TAAR1 desens	Ga16 nonsel ant
OC(COC(c1ccc(F)cc1)c1ccc(F)cc1)CN1CCCC(C(F)(F)F)C1 (stereo not drawn)	.	.	70	.	.	.	79	.	58	.
Cc1c(NCc2cc(Cl)cc(Cl)c2O)c(=O)n(-c2ccccc2)n1C	.	.	.	.	.	.	/	/	/	/
CCCCn1c(N)c(N(CCC)C(=O)C2CCCC2)c(=O)[nH]c1=O	.	/	.	.	.	.	/	/	/	/
CC(=O)O[C@@H]1C[C@@]2(C)[C@@H](CC[C@H]2[C@@H](C)/C=C\CC(C)C)C2=C[C@@H](O)[C@@]3(O)C[C@@H](O)[C@H](O)C[C@]3(CO)[C@]21O	/	/	116	/	/	97	.	16	.	28
OC[C@@H]1CN(CCc2ccccc2)C[C@H](n2cnc3c(N4CCOCC4)ncnc32)O1	/	/	61	/	/	.	74	.	.	.
Cc1cc(NCc2ccccc2)nc(N2CCOCC2)n1	.	.	.	.	.	.	/	/	/	/
CC1CCc2sc(C(=O)OCC(=O)NCc3ccccc3)cc2C1 (stereo not drawn)	.	.	43	.	.	.	.	.	.	.
Cc1ccc(OC2CCN(C(=O)[C@@H](Cc3ccccc3)NC(=O)[C@H]3O[C@@H](n4ccc(=O)[nH]c4=O)[C@H](O)[C@@H]3O)CC2)cc1	/	/	.	/	/	.	/	/	/	/
O=c1c2ccccc2nnn1Cc1ccco1	/	/	.	/	/	.	/	/	/	/
CC(C)C[C@H](NC(=O)C1CC1)C(=O)N1CCC[C@H]1C(=O)NCc1ccccc1	/	/	.	/	/	.	/	/	/	/
O=C(Nc1ccncc1)Nc1ccc(Cl)cc1	.	.	65	.	.	50	91	17	84	.
Oc1ccc(Cl)cc1C=NCCc1ccccc1	.	.	/	.	.	/	/	.	/	.
CC(=O)c1c(C)[nH]c(C(=O)OCc2nnc(-c3ccc([N+](=O)[O-])cc3)o2)c1C	.	/	48	.	.	.	.	.	.	.
COC(=O)C1=C(C)N(Cc2ccccc2C(F)(F)F)C(=NCc2ccccc2)NC1c1ccc(Cl)cc1 (stereo not drawn)	/	/	.	/	/	.	/	/	/	/
CCOC(=O)c1c(NC(C)=O)sc2c(OCC(O)CNC(C)(C)C)c(Br)ccc12 (stereo not drawn)	.	.	.	.	.	.	/	/	/	/
O=C(NCCc1ccccc1Cl)[C@@H]1CCCN1C(=O)[C@@H](NC(=O)N1CCOCC1)c1ccccc1	/	/	42	/	/	.	60	.	.	.
COc1ccc(CC(N)c2csc(NC(=O)Nc3cccc(C(F)(F)F)c3)n2)cc1 (stereo not drawn)	/	/	85	/	/	65	80	42	65	54
O=C(CSc1nc(=O)n2cc(Cl)ccc2n1)NCCc1ccccc1	.	/	50	.	.	.	68	.	.	.
Cc1c(CNCC(C)c2ccccc2)c(C(=O)O)c(C)n1Cc1ccccc1 (stereo not drawn)	.	.	90	.	.	.	78	.	.	.
COc1ccc(-c2sc3ccccc3c2-c2ccc(O)cc2)cc1	.	/	.	.	.	.	/	/	/	/
COC(=O)[C@]12C[C@H](CC(=O)N3CCOCC3)C(=O)N(Cc3ccccc3)C1=C[C@H](C(C)(C)C)O[C@@H]2C	/	/	.	/	/	.	/	/	/	/
O=C(COC(=O)c1cc2ccccc2cc1O)NCc1ccccc1	.	/	87	.	.	83	.	29	.	22
COc1ccc(C(=O)NCCc2c[nH]c3ccccc23)cc1OC	.	.	.	.	.	.	/	/	/	/
O=C(Nc1cccn(Cc2ccccc2)c1=O)NC1CCCCC1	.	.	43	.	.	.	77	40	.	.
COc1ccc2oc(C(=O)OCC(=O)N(C)Cc3ccccc3)c(C)c2c1	.	/	.	.	.	.	/	/	/	/
SMILES	OX1R antag-1	GPR7 antagonist	TAAR1 ag	OX1R antag-2	CHO parental Ca	TAAR1 antagonist	TAAR1 ag confirm	Ga16 nonsel ag	TAAR1 desens	Ga16 nonsel ant
Cc1cccc(Nc2nc(NCc3ccco3)c3ccccc3n2)c1	.	.	70	.	74	.	50	.	.	28
COc1ccc(CN2C[C@H](COCc3ccccc3)Oc3cccc(Oc4ccc(C(C)C)cc4)c3S2(=O)=O)cc1	/	/	.	/	/	.	/	/	/	/
COc1ccc2oc(C(=O)OCC(=O)NCc3ccc(OC)c(OC)c3)c(C)c2c1	/	/	.	/	/	.	/	/	/	/
COC(=O)c1cc2c(c3c4ccccc4n(S(=O)(=O)c4ccc(OC)cc4)c13)C(=O)N(Cc1ccc(N(C)C)cc1)C2	/	/	.	/	/	.	/	/	/	/
O=C(O)c1ccccc1C(=O)NCC(O)c1ccccc1 (stereo not drawn)	.	.	72	.	.	.	96	.	62	.
c1ccc([C@H]2CNCCN2CCc2cccc3ccccc23)cc1	.	/	54	.	.	.	76	20	53	24
CCOCCCNC(=O)CCN1C(=O)c2ccccc2Sc2ncccc21	.	.	.	.	.	.	/	/	/	/
O=C(Nc1ccccc1F)N1CCc2ccccc2C1	/	.	50	/	/	.	40	.	.	.
COc1ccc(NC(=O)CN(C)C(=O)Cc2c(C)nc3ccccc3c2C)cc1	.	/	.	.	.	.	/	/	/	/
O=C(O)COCC(=O)N1CCN(c2cc(C(F)(F)F)nc3ccccc23)CC1	.	.	.	.	.	.	/	/	/	/
COc1cccc(C(C)(O)c2nc(-c3ccoc3)cs2)c1 (stereo not drawn)	/	/	.	/	/	.	/	/	/	/
O=C(Nc1ccccc1)Nc1ccc(NC(=O)c2ccccc2O)cc1	.	.	70	.	.	81	101	13	97	30
O=C1N=C(N2CCOCC2)SC1=Cc1ccco1	/	/	.	/	/	.	/	/	/	/
O=C(NCc1ccc(Cl)cc1)c1ccc(Cn2cc(C(F)(F)F)ccc2=O)cc1	.	.	66	.	.	.	.	24	.	26
Cc1ccc(NS(=O)(=O)c2ccc(C(=O)N3CCCCCC3)cc2)cc1	.	/	86	.	.	.	80	52	.	39
NC(CCc1ccccc1)c1csc(NC(=O)Nc2cccc(C(F)(F)F)c2)n1 (stereo not drawn)	/	/	49	/	/	.	39	19	.	40
COCc1[nH]nc2c1C(c1ccc3c(c1)OCO3)N(c1ccc(OC)cc1)C2=O (stereo not drawn)	/	/	.	/	/	.	/	/	/	/
CCOC(=O)c1ccc(NC(=S)N2CCSC2c2ccc(OC)cc2)cc1 (stereo not drawn)	.	.	93	.	.	72	83	37	67	44
O=C(Nc1c(F)cc(F)cc1Br)c1cc(-c2ccco2)on1	.	.	55	.	.	.	56	.	.	.

Assay outcomes: PubChem BioAssay, The Scripps Research Institute Molecular Screening Center
